Screening results from PubChem BioAssay.
Efflux pump mplx = inhibitors of Candida efflux pumps in yeast, primary screen, S. cerevisiae, Nile Red, multiplex; inhibition, % at 10 µM; S. cerevisiae Candida pump triplex; actives 0.44% (n = 330,000);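 active = plate passing quality check with inhibition over a set limit, or well fluorescence over plate mean plus 4 SD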;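 note: Nile Red retained in pooled yeast measured as flow cytometry median fluorescence; higher means more Nile Red kept so more efflux inhibition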
HDAC3 inh = HDAC3 deacetylase inhibitors, primary screen, biochemical, fluorescence, cell-free homogeneous. Histone deacetylase 3 (Homo sapiens), O15379. recombinant HDAC3, fluorogenic peptide/trypsin coupled. inhibition, % at 8.3 µM. actives 0.15% (n = 320,000); in the data active = inhibition above about 26%, passing the limit was not always enough; inconclusive = no clear call, values can overlap the other calls
Target sequence (O15379 whole entry, looked up): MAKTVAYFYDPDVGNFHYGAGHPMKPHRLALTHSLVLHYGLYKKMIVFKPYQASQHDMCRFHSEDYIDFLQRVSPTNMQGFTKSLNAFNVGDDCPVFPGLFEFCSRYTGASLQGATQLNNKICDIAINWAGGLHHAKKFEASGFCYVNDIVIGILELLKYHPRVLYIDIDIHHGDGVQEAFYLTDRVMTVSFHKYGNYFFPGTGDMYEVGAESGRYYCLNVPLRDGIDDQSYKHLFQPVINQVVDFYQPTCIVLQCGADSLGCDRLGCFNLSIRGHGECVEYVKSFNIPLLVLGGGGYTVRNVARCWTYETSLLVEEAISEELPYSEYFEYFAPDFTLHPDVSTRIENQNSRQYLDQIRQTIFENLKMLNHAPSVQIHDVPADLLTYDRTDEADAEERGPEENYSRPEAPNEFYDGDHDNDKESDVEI
PolyA inh = polyadenylation inhibitors in yeast reporter cells, primary screen, luminescence, S. cerevisiae | actives 0.02% (n = 300,000) | S. cerevisiae SKY197-pL101 polyadenylation reporter, beta-gal luminescence; efflux-impaired pdr1/pdr3 knockout yeast; score 100 = 6 SD above DMSO | AID 1875, 2009 | activity score, % at 12 µM;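 active = lowest replicate activity score at least 50, where 100 means six control SD above control mean; inconclusive = lowest score under 50 but half or more replicates reach 50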;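 note: yeast exposed to compound for 9 h at 30 °C; higher score means more reporter readthrough which indicates perturbed polyadenylation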
T cruzi inh = inhibitors of intracellular T. cruzi growth, primary screen, luminescence, NIH3T3 host cells; AID 1885, 2009; inhibition, % (test concentration not listed); actives 1.4% (n = 300,000); T. cruzi beta-gal in NIH3T3, 90 h;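 active = mean inhibition across valid replicates above about 55%, limit read from the data; inconclusive = mean below that limit but half or more replicates reach it; inactive = mean below it, under half of replicates reach it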;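 note: signal also drops with host cell toxicity which is not excluded here; higher percent means less beta-gal luminescence so fewer parasites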
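System: mouse NIH/3T3 fibroblasts infected with β-gal-expressing T. cruzi Tulahuen C4 / Input: NIH/3T3 cells, 5,000 per well / Buffer or medium: Low-serum DMEM with 2% FBS / Probe or stimulus: 5000 reporter trypomastigotes per well / Schedule: ≥90 h infection period, 3 h prior cell attachment / Measured by: GalScreen luminescence, 60 min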
AI-2 QS modul = Vibrio harveyi AI-2 quorum sensing modulators, primary screen, JMH597 strain, luminescence/OD600 ratio | Vibrio harveyi JMH597 AI-2 luminescence/OD600 ratio, 9 h; hits give low values; strain lacks LuxN and CqsS sensors; 0 = neutral-control median | activity change, % at 7.5 µM | actives 0.4% (n = 300,000); in the data active = activity change below about -75%, passing the limit was not always enough; inconclusive = no clear call, values can overlap the other calls;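 note: luminescence divided by OD600 gain over 9 h not by final OD600 alone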
Large screens that a line does not name were inactive. Compounds with a hit are over-represented: about 2.2% of the library has one in this group of screens.

O=C(N/N=C/c1ccc(-c2ccccc2Cl)o1)c1ccccc1	T cruzi inh 75
COc1ccccc1Nc1nc(N)nc(CSC(=S)N2CCC(C)CC2)n1	none
CSCCC(NC(=O)c1ccccc1Br)C(=O)Nc1ccc(C)cc1 (stereo not drawn)	none
Cc1cc2ncn(/N=C/c3ccc([N+](=O)[O-])o3)c2cc1C	T cruzi inh 60.1
COc1cc(CNc2ccc(O)cc2)cc(Br)c1OCc1ccccc1F	none
O=C(OC(C(=O)Nc1cccc(C(F)(F)F)c1)c1ccccc1)C1CCCCC1 (stereo not drawn)	HDAC3 inh inconclusive (no result: PolyA inh, T cruzi inh, AI-2 QS modul)
COCCn1c(=NC(=O)C(C)(C)C)sc2cc([N+](=O)[O-])ccc21	none
c1ccc(Cc2noc(CN3CCN(CCOc4ccccc4)CC3)n2)cc1	T cruzi inh 57
CCN1CCN(CCNC(=O)c2ccc(/C=C3/Sc4ccccc4N(Cc4cccc(Cl)c4)C3=O)cc2)CC1	T cruzi inh 60.5
COc1ccc(Nc2nnc(-c3ccc(O)cc3)c3ccccc23)cc1	T cruzi inh 57
CC1(C)CC(NCCN2CCN(C3=CC(=C(C#N)C#N)CC(C)(C)C3)CC2)=CC(=C(C#N)C#N)C1	T cruzi inh 86
O=C(Nc1nc2ccccc2n1CCOc1ccc(Cl)cc1)c1ccco1	T cruzi inh 56.7
O=C(C1=C[C@H](c2ccc(Br)cc2)C[C@H](OCCCCO)O1)N1CCN(Cc2ccc3c(c2)OCO3)CC1	T cruzi inh 65
CCOC(=O)Cc1csc(NC(=O)CSc2nnc(-c3ccc(OC)cc3)n2C)n1	T cruzi inh 69.5
COc1cccc(CN(C)C(=O)c2ccc(OCC(=O)Nc3cccc(C(F)(F)F)c3)c(OC)c2)c1	HDAC3 inh inconclusive
CC(=O)Nc1ccc(/C(C)=N/Nc2nc(Nc3cccc4ccccc34)nc(N3CCOCC3)n2)cc1	none (no result: HDAC3 inh)
O=C(Cc1noc2ccccc12)Nc1ccc(Cl)cc1	AI-2 QS modul -84
N#CC1=C(S)N(c2ccccc2)C(c2ccc(-c3cc(Cl)ccc3Cl)o2)NC1=O (stereo not drawn)	Efflux pump mplx 0.5
Cc1ccc(S(=O)(=O)N(C)CC(=O)OCC(=O)c2c(N)n(C)c(=O)n(C)c2=O)cc1	none
CCCCOC(=O)c1ccc(NC(=O)C(=O)NCc2ccco2)cc1	none
CC1CCN(Cc2c(C(=O)N/N=C/c3cc(Br)ccc3O)nnn2-c2nonc2N)CC1	T cruzi inh 59.2
CCCN1C(=O)SC(CC(=O)Nc2ccccc2)C1=O (stereo not drawn)	none
CCCCn1c(SCC(=O)Nc2cc(C(F)(F)F)cc(C(F)(F)F)c2)nnc1C(CC)N(C)C (stereo not drawn)	none
Cc1cc(S(=O)(=O)N2CCCC(N(C)CCc3ccccn3)C2)c(C)s1 (stereo not drawn)	none
CN(C)c1nc(NC(C)(C)C)nc(NC(C)(C)C)n1	T cruzi inh 59
O=C(Nc1ccc(F)c(Cl)c1)C1CCCN(c2cnccn2)C1 (stereo not drawn)	T cruzi inh 61
COc1ccc(NC(=O)CSc2nc3ncccc3[nH]2)cc1OC	none
COC(=O)C1=NNC2(c3ccc(Cl)cc3)C(=O)N(c3ccc(Cl)cc3)C(=O)C12 (stereo not drawn)	none
CC1CCN(c2ccccc2NC(=O)c2ccc([N+](=O)[O-])o2)CC1	none
Cc1ccc(/C=N/Nc2cccc(C(=O)O)c2)s1	none
CC(C)n1cc(CN2CCN(C)C(CCO)C2)c2ccccc21 (stereo not drawn)	T cruzi inh 59.3
Cc1ccc2c(c1)C1CN(C)CCC1N2C(=O)c1ccc(Cl)c(S(=O)(=O)N2CCOCC2)c1 (stereo not drawn)	T cruzi inh 60.5
Cc1ccc(NC(=O)C2CCN(c3cnccn3)CC2)cc1	T cruzi inh 63
CCCOc1ccc(NCC(=O)Nc2ccc(C)cc2C)cc1	T cruzi inh 76
CCOC(=O)C1(Cc2ccccc2C(F)(F)F)CCN(C(C)CCn2cccn2)CC1 (stereo not drawn)	T cruzi inh 68
Cc1[nH]c2ccccc2c1/C=N/Nc1ccccc1[N+](=O)[O-]	T cruzi inh 61.5
NC(=O)c1c(NC(=O)c2ccc([N+](=O)[O-])o2)sc2c1CCCC2	none
Cc1cccc(OCCn2c(NC(=O)c3ccco3)nc3ccccc32)c1	T cruzi inh 59.7
COc1cc(Br)c(/C=C/c2ccc3cccc(O)c3n2)cc1OC	T cruzi inh 57
CCN1CCc2c(sc(NC(=O)c3cc4ccccc4cc3OC)c2C(N)=O)C1	T cruzi inh 58
O=C(OCC(=O)N1CCN(C(=O)c2ccco2)CC1)c1cncc(Br)c1	none (no result: PolyA inh, T cruzi inh, AI-2 QS modul)
Cc1nn(CC(=O)Nc2nnc(CC(=O)N3CCCC3)s2)c(=O)c2ccccc12	none
CCC(=O)NC(=S)Nc1ccc(NC(=S)NC(=O)c2ccccc2)cc1	T cruzi inh 60.5 (no result: Efflux pump mplx, HDAC3 inh)
O=C1Cc2cc(S(=O)(=O)N3CCNCC3)ccc2N1	none (no result: PolyA inh, T cruzi inh, AI-2 QS modul)
CN(CC(=O)Nc1ccc(F)c(F)c1F)C1CCCCC1	none
CC1Cc2ccccc2N1C(=O)CSc1nc2c(c(=O)n(C)c(=O)n2C)n1Cc1ccccc1 (stereo not drawn)	T cruzi inh 56.7
COc1ccc(COCC(O)CN2CCC(CN3C(=O)c4cccc5cccc(c45)C3=O)CC2)cc1OC (stereo not drawn)	none
Cc1cc(N2CCOCC2)nc2ccc(NC(=S)NCCC(C)C)cc12	none
COc1ccc2c(c1)C=C(CN1CCN(C(C)C)C(CCO)C1)CO2 (stereo not drawn)	none
CN1CCc2c(sc(NC(=O)c3cc4cc([N+](=O)[O-])ccc4s3)c2C(N)=O)C1	T cruzi inh 68.7 (no result: Efflux pump mplx, HDAC3 inh)
Cc1[nH]n(-c2ccccc2)c(=O)c1/C=N/Nc1nncc(-c2ccccc2)n1	T cruzi inh 70
Cc1cc2ncc(S(C)(=O)=O)c(N)n2n1	none
COc1ccc2c(c1)C=C(CN1CCN(C3CCCC3)C(CCO)C1)CO2 (stereo not drawn)	T cruzi inh 58.1
COC(=O)c1[nH]c2ccc(C)cc2c1NC(=O)CN1CCCc2ccccc21	T cruzi inh 85
Cc1cc2nnc(SCC(=O)N(C)C3CCS(=O)(=O)C3)n2c2ccccc12 (stereo not drawn)	none
CC(C)C(=O)N1CCN(c2cc(N3CCN(C)CC3)c(F)cc2[N+](=O)[O-])CC1	T cruzi inh 77.0
Cc1ccc(-n2nc(C)c3c(C)c(CCC(=O)Nc4ccc(CN5CCCC5)cc4)c(C)nc32)cc1	T cruzi inh 71.7 (no result: HDAC3 inh)
Cc1nc(C(=O)NC2CCCCC2)sc1C1(C)CC(c2cccnc2)=NO1 (stereo not drawn)	T cruzi inh 60.8 (no result: Efflux pump mplx)
Cc1ccc2c(c1)C1CN(C)CCC1N2C(=O)c1cccc(S(=O)(=O)N2CC(C)CC(C)C2)c1 (stereo not drawn)	T cruzi inh 80.5 (no result: AI-2 QS modul)
COc1ccc(C2C(C(C)=O)=C(C)N=c3s/c(=C\c4cc(C)n(C)c4C)c(=O)n32)c(OC)c1 (stereo not drawn)	Efflux pump mplx 2.5
